Converted amounts (≈) assume the structure as drawn. The source made the active and inactive calls. The rule behind the calls is not given here.

Data set [1] relates to Escherichia coli. Nature of the data set: Antibacterial activity against Escherichia coli K-12 W3110 infected in mouse assessed as reduction of bacterial level in blood at 30 ug, ip administered 15 mins and 12 hrs postinfection measured after 2 hrs post dose relative to control. The class given is functional, K-12 substr. W3110. The arrangement: scale not given: the % may be the effect or the level left. In short, it runs like this: (§1)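 Mice in groups of 3–7 were infected intraperitoneally with E. coli W3110 from an LB culture. They were dosed ip with 10–300 μg per dose at 15 min and 12 h postinfection. Controls were water or scrambled-sequence PPMO. Blood was taken at 2, 6, 12, 24 and 48 h, diluted and plated on LB for CFU/ml. Log CFU was compared by one-way ANOVA with Tukey-Kramer; mean ± SD.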

Data set [2] deals with Escherichia coli. Nature of the data set: Antibacterial activity against Escherichia coli K-12 W3110 infected in mouse assessed as increase of mouse survival at 300 ug, ip administered 15 mins and 12 hrs postinfection. In kind it is functional, organism-based. The conditions noted are these: K-12 substr. W3110. In short, it runs like this:
(§2)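 Mice in groups of 3–7 were infected intraperitoneally with E. coli W3110 from an LB culture. They were treated ip at 15 min and 12 h postinfection with 10, 30, 100 or 300 μg per dose; 300 μg is noted as ~15 mg/kg. Controls were water or scrambled-sequence PPMO. Survival was followed to 48 h and analysed by the Kaplan-Meier method.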

In data set [3] the test system is Escherichia coli. Nature of the data set: Antibacterial activity against Escherichia coli K-12 W3110 infected in mouse assessed as increase of mouse survival at 30 ug, ip administered 15 mins and 12 hrs postinfection. Particulars: K-12 substr. W3110. The class given is functional, organism-based. In short, it runs like this:
as §2

Data set [4] concerns Escherichia coli. Nature of the data set: Antibacterial activity against Escherichia coli K-12 W3110 infected in mouse assessed as reduction of bacterial level in blood at 100 to 300 ug, ip administered 15 mins and 12 hrs postinfection. The class given is functional, K-12 substr. W3110. In short, it runs like this: as §1
Data set [5] deals with Escherichia coli. Nature of the data set: Antibacterial activity against Escherichia coli K-12 W3110 infected in mouse assessed as increase of mouse survival at 10 ug, ip administered 15 mins and 12 hrs postinfection. The conditions noted are these: K-12 substr. W3110. In kind it is functional, organism-based. In short, it runs like this: as §2
Data set [6] has as its system Escherichia coli. Nature of the data set: Antibacterial activity against Escherichia coli K-12 W3110 infected in mouse assessed as increase of mouse survival at 100 ug, ip administered 15 mins and 12 hrs postinfection. The class given is functional, organism-based. The conditions noted are these: K-12 substr. W3110. Put shortly:
as §2

The test system of data set [7] is Escherichia coli. Nature of the data set: Antibacterial activity against Escherichia coli K-12 W3110 infected in mouse assessed as reduction of bacterial level in blood at 30 to 300 ug, ip administered 15 mins and 12 hrs postinfection measured after 2 hrs post dose relative to control. Particulars: K-12 substr. W3110. In kind it is functional, organism-based. Put shortly: as §1

Data set [8] deals with Escherichia coli. Nature of the data set: Antibacterial activity against Escherichia coli K-12 W3110 by microdilution method. Particulars: K-12 substr. W3110. In kind it is functional. A general note: In broth dilution the organism is exposed to a series of concentrations in liquid medium.
Data set [9] has as its system Escherichia coli. Nature of the data set: Antibacterial activity against Escherichia coli K-12 W3110 infected in mouse assessed as reduction of bacterial level in blood at 100 ug, ip administered 15 mins and 12 hrs postinfection measured after 2 hrs post dose relative to control. The class given is functional, organism-based. Particulars: K-12 substr. W3110. In short, it runs like this:
as §1

For data set [10], the system named is Escherichia coli. Nature of the data set: Antibacterial activity against Escherichia coli K-12 W3110 infected in mouse assessed as reduction of bacterial level in blood at 300 ug, ip administered 15 mins and 12 hrs postinfection measured after 12 hrs post dose relative to control. In kind it is functional, K-12 substr. W3110. In short, it runs like this:
as §1

In data set [11] the test system is Escherichia coli. Nature of the data set: Antibacterial activity against Escherichia coli K-12 W3110 infected in mouse assessed as reduction of bacterial level in blood at 300 ug, ip administered 15 mins and 12 hrs postinfection measured after 2 hrs post dose relative to control. The class given is functional, K-12 substr. W3110. In short, it runs like this:
as §1

Data set [12] is described as follows: Toxicity in Escherichia coli K-12 W3110 infected ip dosed mouse. The class given is organism-based. Particulars: in vivo. Put shortly:
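E. coli K-12 W3110 was grown in LB broth for the inoculum and injected intraperitoneally into groups of 3–7 mice. Conjugates were given ip at 15 min and 12 h postinfection (10–300 μg per dose), with water or scrambled-sequence conjugate as controls. Blood drawn at 2, 6, 12, 24 and 48 h was diluted and plated on LB for CFU counts. Survival was followed by Kaplan-Meier, and log CFU was compared by ANOVA with Tukey-Kramer.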

Data set [13] has as its system Escherichia coli. Nature of the data set: Antibacterial activity against Escherichia coli K-12 W3110 infected in mouse assessed as reduction of bacterial level in blood at 300 ug, ip administered 15 mins and 12 hrs postinfection measured after 6 hrs post dose relative to control. The class given is functional, K-12 substr. W3110. Put shortly:
as §1

The test system of data set [14] is Escherichia coli. Nature of the data set: Antibacterial activity against Escherichia coli K-12 W3110 infected in mouse assessed as reduction of bacterial level in blood at 10 to 30 ug, ip administered 15 mins and 12 hrs postinfection measured after 2 hrs post dose relative to control. The class given is functional, organism-based. The conditions noted are these: K-12 substr. W3110. In short, it runs like this:
as §1

Data set [15] is described as follows: Therapeutic index, ratio of LD50 for Escherichia coli K-12 W3110 infected mouse to ED50 for Escherichia coli K-12 W3110. Particulars: read-out: Ratio LD50/ED50.
In data set [16] the test system is Mus musculus. Nature of the data set: Toxicity in Escherichia coli K-12 W3110 infected mouse at 15 mg/kg, ip. The class given is organism-based. The arrangement: dose 15 mg/kg, route intraperitoneal. The conditions noted are these: in vivo. Put shortly: as §2
Data set [17] deals with Escherichia coli. Nature of the data set: Antibacterial activity against Escherichia coli K-12 W3110 infected in ip dosed mouse assessed as reduction of bacterial level in blood administered 15 mins and 12 hrs postinfection. In kind it is functional. Particulars: K-12 substr. W3110, Blood. In short, it runs like this:
as §1

For data set [18], the system named is Rattus norvegicus. Nature of the data set: Toxicity in rat at 150 mg/kg, ip. Particulars: in vivo.

`Cc1cn([C@H]2CN(P(=O)(OC[C@@H]3CN(P(=O)(OC[C@@H]4CN(P(=O)(OC[C@@H]5CN(P(=O)(OC[C@@H]6CN(P(=O)(OC[C@@H]7CN(P(=O)(OC[C@@H]8CN(P(=O)(OC[C@@H]9CN(P(=O)(OC[C@@H]%10CNC[C@H](n%11cnc%12c(=O)[nH]c(N)nc%12%11)O%10)N(C)C)C[C@H](n%10cc(C)c(=O)[nH]c%10=O)O9)N(C)C)C[C@H](n9cnc%10c(=O)[nH]c(N)nc%109)O8)N(C)C)C[C@H](n8cnc9c(N)ncnc98)O7)N(C)C)C[C@H](n7cc(C)c(=O)[nH]c7=O)O6)N(C)C)C[C@H](n6cnc7c(N)ncnc76)O5)N(C)C)C[C@H](n5cnc6c(=O)[nH]c(N)nc65)O4)N(C)C)C[C@H](n4ccc(N)nc4=O)O3)N(C)C)C[C@@H](COP(=O)(N(C)C)N3C[C@@H](COP(=O)(N(C)C)N4C[C@@H](COP(=O)(N(C)C)N5CCN(C(=O)CCNC(=O)CCCCCNC(=O)[C@H](CCCNC(=N)N)NC(=O)CCCCCNC(=O)[C@H](CCCNC(=N)N)NC(=O)CCCCCNC(=O)[C@H](CCCNC(=N)N)NC(=O)CCCCCNC(=O)[C@H](CCCNC(=N)N)NC(=O)CCCCCNC(=O)[C@H](CCCNC(=N)N)NC(=O)CCCCCNC(=O)[C@@H](N)CCCNC(=N)N)CC5)O[C@@H](n5ccc(N)nc5=O)C4)O[C@@H](n4cc(C)c(=O)[nH]c4=O)C3)O2)c(=O)[nH]c1=O` (stereo not given in full): in data set [1], the Activity came out at 88%. Besides, the result in [2], in data set [3] and in data set [5] was inactive. Also, in [4], the log10cfu came to 3. The result in [6] and in data set [7] was Active. The MIC in [8] came out at 1.25 µM (≈ 6.84 µg/mL).
In the case of `Cc1cn([C@H]2CN(P(=O)(OC[C@@H]3CN(P(=O)(OC[C@@H]4CN(P(=O)(OC[C@@H]5CN(P(=O)(OC[C@@H]6CN(P(=O)(OC[C@@H]7CN(P(=O)(OC[C@@H]8CN(P(=O)(OC[C@@H]9CN(P(=O)(OC[C@@H]%10CNC[C@H](n%11cnc%12c(=O)[nH]c(N)nc%12%11)O%10)N(C)C)C[C@H](n%10cc(C)c(=O)[nH]c%10=O)O9)N(C)C)C[C@H](n9cnc%10c(=O)[nH]c(N)nc%109)O8)N(C)C)C[C@H](n8cnc9c(N)ncnc98)O7)N(C)C)C[C@H](n7cc(C)c(=O)[nH]c7=O)O6)N(C)C)C[C@H](n6cnc7c(N)ncnc76)O5)N(C)C)C[C@H](n5cnc6c(=O)[nH]c(N)nc65)O4)N(C)C)C[C@H](n4ccc(N)nc4=O)O3)N(C)C)C[C@@H](COP(=O)(N(C)C)N3C[C@@H](COP(=O)(N(C)C)N4C[C@@H](COP(=O)(N(C)C)N5CCN(C(=O)CCNC(=O)CCCCCNC(=O)[C@H](CCCNC(=N)N)NC(=O)[C@H](Cc6ccccc6)NC(=O)[C@H](CCCNC(=N)N)NC(=O)[C@H](CCCNC(=N)N)NC(=O)NC(=O)[C@H](Cc6ccccc6)NC(=O)[C@H](CCCNC(=N)N)NC(=O)[C@H](CCCNC(=N)N)NC(=O)NC(=O)[C@H](Cc6ccccc6)NC(=O)[C@H](CCCNC(=N)N)NC(=O)[C@H](CCCNC(=N)N)NC(=O)NC(=O)[C@H](Cc6ccccc6)NC(=O)[C@@H](N)CCCNC(=N)N)CC5)O[C@@H](n5ccc(N)nc5=O)C4)O[C@@H](n4cc(C)c(=O)[nH]c4=O)C3)O2)c(=O)[nH]c1=O` (stereo not given in full), the result in [9] was Active. Further, the log10cfu in data set [10], in data set [11] and in data set [13] was 2 each time. In addition, the LD50 in [12] was 300 mg/kg. For the same compound, the outcome in data set [14] was inactive. In data set [15], the selectivity ratio stood at 200. In addition, the Activity result in data set [16] was “Non-toxic”. Also, the median effective dose (ED50) in data set [17] turned out to be 1.5 mg/kg. Besides, the lowest concentration to inhibit growth in [8] (MIC) was 0.625 µM (≈ 3.71 µg/mL).
Take `Cc1cn([C@H]2CNC[C@@H](COP(=O)(N(C)C)N3C[C@@H](COP(=O)(N(C)C)N4C[C@@H](COP(=O)(N(C)C)N5C[C@@H](COP(=O)(N(C)C)N6C[C@@H](COP(=O)(N(C)C)N7C[C@@H](COP(=O)(N(C)C)N8C[C@@H](COP(=O)(N(C)C)N9C[C@@H](COP(=O)(N(C)C)N%10C[C@@H](COP(=O)(N(C)C)N%11C[C@@H](COP(=O)(N(C)C)N%12C[C@@H](COP(=O)(N(C)C)N%13CCN(C(=O)CCNC(=O)CCCCCNC(=O)[C@H](CCCNC(=N)N)NC(=O)[C@H](Cc%14ccccc%14)NC(=O)[C@H](CCCNC(=N)N)NC(=O)[C@H](CCCNC(=N)N)NC(=O)NC(=O)[C@H](Cc%14ccccc%14)NC(=O)[C@H](CCCNC(=N)N)NC(=O)[C@H](CCCNC(=N)N)NC(=O)NC(=O)[C@H](Cc%14ccccc%14)NC(=O)[C@H](CCCNC(=N)N)NC(=O)[C@H](CCCNC(=N)N)NC(=O)NC(=O)[C@H](Cc%14ccccc%14)NC(=O)[C@@H](N)CCCNC(=N)N)CC%13)O[C@@H](n%13cc(C)c(=O)[nH]c%13=O)C%12)O[C@@H](n%12ccc(N)nc%12=O)C%11)O[C@@H](n%11cc(C)c(=O)[nH]c%11=O)C%10)O[C@@H](n%10ccc(N)nc%10=O)C9)O[C@@H](n9cnc%10c(N)ncnc%109)C8)O[C@@H](n8cnc9c(=O)[nH]c(N)nc98)C7)O[C@@H](n7cnc8c(N)ncnc87)C6)O[C@@H](n6cc(C)c(=O)[nH]c6=O)C5)O[C@@H](n5cnc6c(=O)[nH]c(N)nc65)C4)O[C@@H](n4cnc5c(=O)[nH]c(N)nc54)C3)O2)c(=O)[nH]c1=O` (stereo not given in full): in data set [18], the Activity entry is on record as “Toxic”. In addition, the LD50 in data set [12] was found to be 210 mg/kg.

By MIC is commonly meant the least concentration at which growth counts as inhibited. One may read the LD50 as the dose at which mortality reaches 50%. By ED50 is commonly meant the dose at which the effect has come halfway, by size or by number of responders.

For the origin of these results see ChEMBL document CHEMBL1629608, “Variations in amino acid composition of antisense peptide-phosphorodiamidate morpholino oligomer affect potency against Escherichia coli in vitro and in vivo” (Antimicrob Agents Chemother, 2009).
